High-throughput results: PubChem, Johns Hopkins Ion Channel Center
KCNK9 inh: human KCNK9 channel inhibition; HEK293 KCNK9, FluxOR thallium flux fluorescence; stronger effect = lower value; B-score at 10 µM; 1.2% of 310,000 active;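 active = ratio B-score over 3 SD below the library mean, with starting fluorescence within 5 SD of its mean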;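 also: negative B-score means less thallium flux so channel inhibition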
KCNQ1 pot: potentiators or activators of human KCNQ1 potassium channel; P51787; CHO-K1 KCNQ1, thallium flux FluxOR fluorescence; stronger effect = higher value; B-score at 10 µM; 0.35% of 310,000 active; AID 2648;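 active = fluorescence ratio B-score, a plate-corrected score, at least three library SD, with initial intensity B-score within 5 SD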
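Material: CHO-K1 cells stably expressing KCNQ1. Medium: assay buffer for compound exposure, DMSO matched across wells. Reagent: K+/Tl+ depolarizing stimulus. Compound dosing: single-concentration screen. Times: 37 °C overnight plating, 90-min dark dye load, 20-min compound pretreatment. Technique: FluxOR Tl+ flux fluorescence.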
KCNQ1 inh: blocks the human KCNQ1 potassium channel. CHO-K1 KCNQ1, FluxOR thallium flux fluorescence; stronger effect = higher value. 1.3% of 310,000 active. P51787. B-score at 10 µM;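 active = compounds whose thallium flux B-score, printed positive for inhibition, exceeds three library SD while starting fluorescence stays within three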;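 also: channel opened by potassium depolarization with thallium stimulus after 20 min compound exposure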
KCNK3 inh: human KCNK3 channel inhibition, primary screen; B-score at 10 µM; AID 602410; 0.84% of 340,000 active; CHO-KCNK3 thallium flux, FluxOR fluorescence; stronger effect = lower value; O14649;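 active = B-score under library mean minus 4 SD, starting fluorescence ratio at most library mean plus 5 SD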;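 also: more negative B-score means stronger inhibition of thallium flux through KCNK3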
hERG rescue: shields human hERG channel from block by proarrhythmic agents | CHO-hERG, FluxOR thallium flux, dofetilide IC70 present | Q12809 | 0.51% of 310,000 active | activation (rescue from dofetilide block), less the hit threshold, % at 10 µM | AID 1511;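 active = activation above the mean of controls blocked by dofetilide plus 5 SD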;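 also: thallium influx through hERG after potassium depolarization seen as dye fluorescence rise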
Kir21 block: blocks the mouse Kir2.1 inward-rectifier potassium channel; P35561; 0.85% of 310,000 active; B-score at 10 µM; HEK293-Kir2.1, FluxOR thallium flux fluorescence; stronger effect = lower value;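 active = fluorescence ratio B-score at or below minus 3 SD of library scores, with starting-brightness B-score within 2 SD, cut at about -4.2 in these data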;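 also: channel flux triggered by added potassium and thallium sulfate stimulus; B-score of peak minus minimum fluorescence over baseline after thallium stimulus; more negative B-score means stronger Kir2.1 block with less thallium influx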
KCNQ1 inh valid: reconfirmed blocker of the human KCNQ1 potassium channel; shares compounds with KCNQ1 inh; KCNQ1 cell line, FluxOR thallium flux fluorescence; inhibition, % at 10 µM; 93% of 1,600 active; AID 588353;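 active = primary screen active, with duplicate mean exceeding buffer control mean plus 3 SD of buffer wells, cut at about 28% in these data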;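 also: 0% = buffer control ratio and 100% = XE991 inhibitor control ratio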
CHO KCNQ1 ctr: counter-screen for KCNQ1 inhibitors: effect in parental CHO cells. shares compounds with KCNQ1 inh. parental CHO-K1, FluxOR thallium flux fluorescence ratio; stronger effect = lower value; zero means no signal rise above baseline. fluorescence ratio (Tl flux) at 10 µM. 21% of 1,600 active. AID 588366;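 active = mean of duplicate thallium-flux fluorescence ratios in parental host cells more than 5 SD below the buffer control mean, cut at about 0.38 in these data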;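 also: ratio is peak minus minimum fluorescence divided by baseline fluorescence; actives read low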
KCNQ1 ephys val: human KCNQ1 inhibition validated by electrophysiology | KCNQ1-CHO cells, automated patch clamp current | 20% of 490 active | calls only at 10 µM | shares compounds with KCNQ1 inh | AID 624120;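 active = KCNQ1 current drop exceeding 3 SD of negative control wells, seen in both duplicate runs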;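 also: steady state current during a 2 s step from -80 to +40 mV; negative values mean current inhibition and positive values mean potentiation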
KCNQ2 spec: rat KCNQ2 inhibition in KCNQ1 inhibitor specificity screen. shares compounds with KCNQ1 inh. KCNQ2 cells, FluxOR thallium flux fluorescence. inhibition, % at 10 µM. 71% of 1,600 active;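 active = mean percent inhibition of the KCNQ2 thallium signal more than 5 SD above the buffer-only control wells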;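 also: KCNQ2 expressed in CHO cells; 0% = buffer control wells and 100% = XE-991 inhibitor control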
KCNQ1-KCNE1 inh: selectivity of KCNQ1 inhibitors: inhibition of human KCNQ1/KCNE1 channel; shares compounds with KCNQ1 inh; KCNQ1/KCNE1 cells, FluxOR thallium flux fluorescence; inhibition, % at 10 µM; 77% of 1,600 active;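 active = mean percent inhibition of duplicate wells above the buffer-only control mean plus 3 SD of those controls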;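 also: 0% = buffer only wells and 100% = XE-991 inhibitor control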
Target sequence (P51787 whole entry, looked up): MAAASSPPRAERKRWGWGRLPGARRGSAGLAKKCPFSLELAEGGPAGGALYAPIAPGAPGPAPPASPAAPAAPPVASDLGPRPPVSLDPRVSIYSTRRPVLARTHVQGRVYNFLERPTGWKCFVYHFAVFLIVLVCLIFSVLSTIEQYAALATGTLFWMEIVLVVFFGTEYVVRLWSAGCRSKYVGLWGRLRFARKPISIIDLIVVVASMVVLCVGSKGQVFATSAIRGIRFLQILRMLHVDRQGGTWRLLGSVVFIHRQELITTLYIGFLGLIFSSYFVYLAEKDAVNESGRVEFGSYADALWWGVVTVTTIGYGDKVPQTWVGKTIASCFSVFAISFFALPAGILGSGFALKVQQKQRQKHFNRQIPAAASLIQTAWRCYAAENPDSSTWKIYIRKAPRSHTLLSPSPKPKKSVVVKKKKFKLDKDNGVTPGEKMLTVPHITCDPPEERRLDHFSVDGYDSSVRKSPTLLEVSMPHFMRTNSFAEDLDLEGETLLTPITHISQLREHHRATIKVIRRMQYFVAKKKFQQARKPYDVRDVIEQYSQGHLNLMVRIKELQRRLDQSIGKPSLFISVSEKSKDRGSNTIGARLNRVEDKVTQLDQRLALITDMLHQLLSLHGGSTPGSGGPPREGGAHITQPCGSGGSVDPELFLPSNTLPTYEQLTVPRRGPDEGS
* hit, by the source's call; i = inactive; . = not tested or not shown; + = active, no number. This is a sample that favours compounds with a hit; in the whole collection about 3.7% have one here.

SMILES	KCNK9 inh	KCNQ1 pot	KCNQ1 inh	KCNK3 inh	hERG rescue	Kir21 block	KCNQ1 inh valid	CHO KCNQ1 ctr	KCNQ2 spec	KCNQ1-KCNE1 inh	others
COc1ccc(NC(=S)Nc2cccc(C(F)(F)F)c2)c(C)c1	i	i	8*	i	-5	0	99*	0.49	100%*	60%*	KCNQ1 ephys val=i
CC(=O)c1cccc(NC(=O)C(C)OC(=O)C2CCC2)c1 (stereo not drawn)	i	i	i	i	-4	2.1	.	.	.	.
CC1CCCN(C(=O)CCNC(=O)Cn2cnc3ccccc3c2=O)C1 (stereo not drawn)	i	i	i	i	-6	-0.55	.	.	.	.
CN1CCN(c2ccccc2NC(=O)c2ccc(Br)o2)CC1	i	i	i	i	-3	-2	.	.	.	.
CCOC(=O)C(C)On1c(-c2cccc(Cl)c2)nc2ccc([N+](=O)[O-])cc21 (stereo not drawn)	i	i	15*	i	-29	1.3	154*	0.34*	131%*	+
Cc1ccc(NC(=O)Nc2nnc(-c3ccncc3)s2)cc1C	i	i	11*	i	-8	0.82	105*	0.5	i	57%*	KCNQ1 ephys val=i
c1ccc(CC2CCN(c3ncnc4sccc34)CC2)cc1	i	i	8*	i	-32	0.02	136*	0.33*	89%*	176%*
O=C(NCc1ccccc1Cl)c1ccncc1	i	i	i	i	-3	0.06	.	.	.	.
Cc1cccc(NC(=S)NCc2ccc(F)cc2)c1C	i	i	i	i	-7	0.19	.	.	.	.
COc1ccccc1NC(=O)Nc1nc(CC(=O)Nc2ccc(OC)c(OC)c2)cs1	i	i	i	i	-12	1.1	.	.	.	.
Cc1ccc2nc(/N=C(\N)NC(=O)NC3CCCCC3)nc(C)c2c1	i	i	7*	i	-22	0.82	56*	0.52	i	i
CC(C)Cn1c(N)c(C(=O)COC(=O)c2cc(-c3ccccc3)nc3ccccc23)c(=O)n(C)c1=O	i	i	7*	i	-10	0.01	106*	0.44	120%*	156%*	KCNQ1 ephys val=i
CCOC(=O)c1[nH]ncc1CN1CCCC(C(=O)c2cccc(OC(C)C)c2)C1 (stereo not drawn)	i	i	i	i	-14	-1	.	.	.	.
O=C(Nc1cccc(F)c1)N1CC=C(c2ccc(Cl)cc2)CC1	i	i	13*	i	-11	-0.18	132*	0.44	103%*	168%*	KCNQ1 ephys val=i
CC(C)N(Cc1ccccc1)C(=S)Nc1cccnc1	i	i	i	i	0	0.02	.	.	.	.
C=CCNC(=O)c1ccc(OC)cc1	i	i	i	i	-7	1.3	.	.	.	.
CCOc1ccc(CN(C)C(=O)CNC(=O)c2ccc3ccccc3c2)cc1OC	i	i	i	i	-5	-0.33	.	.	.	.
Cc1cc(N2CCC(C)CC2)c(F)cc1[N+](=O)[O-]	i	i	i	i	-7	0.19	.	.	.	.
CC(C)(CCl)C(=O)Nc1ccc(C(F)(F)F)cc1	i	i	6*	i	-4	-0.01	56*	0.5	66%*	68%*
COCCN1CCN(c2cc(-c3ccccc3)nc3cc(-c4cccc(F)c4)nn23)CC1	i	i	6*	i	-12	-0.56	118*	0.34*	133%*	156%*
O=C(c1cc(COc2cccc(C(F)(F)F)c2)on1)N1CCC(c2ccncc2)CC1	i	i	12*	i	-15	-0.58	128*	0.47	80%*	106%*	KCNQ1 ephys val=i
O=C(O)c1ccc(Nc2ncnc3c2cnn3Cc2ccccc2)cc1	i	i	i	i	-4	-0.26	.	.	.	.
c1csc(-c2nnc(NC3CCCCC3)c3ccccc23)c1	i	i	10*	i	-19	0.67	52*	0.55	69%*	51%*
O=C(Nc1ccc(Br)cc1)c1ccc2c(c1)OCO2	i	i	i	i	-13	2.2	.	.	.	.
O=C(c1cc2ccccc2o1)N(Cc1ccco1)Cc1cccs1	i	i	7*	i	-20	0.68	120*	0.36*	91%*	190%*
SMILES	KCNK9 inh	KCNQ1 pot	KCNQ1 inh	KCNK3 inh	hERG rescue	Kir21 block	KCNQ1 inh valid	CHO KCNQ1 ctr	KCNQ2 spec	KCNQ1-KCNE1 inh	others
O=C(NC1CCCCC1)N1CCSC1=Nc1ccccc1	i	i	10*	i	-20	1.3	103*	0.41	110%*	111%*	KCNQ1 ephys val=i
Cc1nn(-c2ccccc2)c(/N=C/c2ccccc2O)c1-c1ccccc1	i	i	6*	i	-12	0.28	119*	0.43	109%*	166%*	KCNQ1 ephys val=i
COc1cccc(NC(=O)COC(=O)c2ccccc2C(=O)N2CCN(c3ccccc3)CC2)c1	i	i	i	i	-16	-1.7	.	.	.	.
N#Cc1nc(-c2ccccc2)oc1NCc1ccco1	i	i	i	i	-5	1.9	.	.	.	.
Cc1cc(NC2CCCCC2)nc(NCc2ccccc2)n1	i	i	14*	i	-36	-13*	182*	0.32*	120%*	168%*
COc1cccc(CC(=O)Nc2cc(S(=O)(=O)N3CCOCC3)ccc2N2CCN(C)CC2)c1	.	.	.	i	.	.	.	.	.	.
Cc1nn(C)c(Nc2ccc(Br)cc2)c1Br	i	i	6*	i	-11	0.5	88*	0.55	i	44%*	KCNQ1 ephys val=i
CN(C)C(=O)CCSc1nnc(-c2ccncc2)o1	i	i	i	i	-19	-0.73	.	.	.	.
O=C(C1CCN(S(=O)(=O)c2cccc3nsnc23)CC1)N1CC=C(c2ccccc2)CC1	i	i	i	i	-6	-0.75	.	.	.	.
